# Experimental data reported in BindingDB's records for doi:10.1021/acs.jmedchem.5b01723 (Uppsala University, 2016).
# What was measured:
# [1] = target: T1, Carbonic anhydrase 2 (Homo sapiens, UniProt P00918); assay: Binding affinity to human recombinant CA2 expressed in Escherichia coli assessed as association rate constant after 30 secs by surface plasmon resonance assay; details: read-out: kon (M-1-s-1)
# [2] = target: T2, Carbonic anhydrase 7 (Homo sapiens, UniProt P43166); assay: Binding affinity to human recombinant CA7 assessed as dissociation rate constant after 30 secs by surface plasmon resonance assay
# [3] = target: T3, Carbonic anhydrase 13 (Homo sapiens, UniProt Q8N1Q1); assay: Binding affinity to human recombinant CA13 assessed as dissociation rate constant after 30 secs by surface plasmon resonance assay
# [4] = target: T2, Carbonic anhydrase 7; assay: Binding affinity to human recombinant CA7 assessed as association rate constant after 30 secs by surface plasmon resonance assay; details: read-out: kon (M-1-s-1)
# [5] = target: T1, Carbonic anhydrase 2; assay: Binding affinity to human recombinant CA2 expressed in Escherichia coli assessed as dissociation rate constant after 30 secs by surface plasmon resonance assay
# [6] = target: T3, Carbonic anhydrase 13; assay: Binding affinity to human recombinant CA13 assessed as association rate constant after 30 secs by surface plasmon resonance assay; details: read-out: kon (M-1-s-1)
# [7] = target: T4, Carbonic anhydrase 12 (Homo sapiens, UniProt O43570); assay: Binding affinity to human recombinant CA12 catalytic domain assessed as dissociation rate constant after 30 secs by surface plasmon resonance assay
# [8] = target: T4, Carbonic anhydrase 12; assay: Binding affinity to human recombinant CA12 catalytic domain assessed as association rate constant after 30 secs by surface plasmon resonance assay; details: read-out: kon (M-1-s-1)
# [9] = target: T5, Carbonic anhydrase 1 (Homo sapiens, UniProt P00915); assay: Binding affinity to human recombinant CA1 expressed in Escherichia coli assessed as dissociation rate constant after 30 secs by surface plasmon resonance assay
# Method in brief: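 CA I immobilized by amine coupling (75 µg mL−1 in 10 mM sodium acetate, pH 5) to about 6000 RU. SPR run at 25 °C in PBST with 2 % DMSO, pH 7.4. Ligand given as 2-fold series, 15.6–2000 nM, at 30 or 90 µL min−1. Association 30 s, dissociation 180 s; sulphanilamide 200 µM regeneration where needed. kd from non-linear fit to one-step binding with mass transport.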
# [10] = target: T5, Carbonic anhydrase 1; assay: Binding affinity to human recombinant CA1 expressed in Escherichia coli assessed as association rate constant after 30 secs by surface plasmon resonance assay
# Method in brief: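 Full-length enzyme amine-coupled to a carboxymethyl-dextran chip (75 µg/mL in 10 mM sodium acetate pH 5, about 6000 RU). SPR at 25 °C in PBST pH 7.4 with 2% DMSO. Ligands injected as 2-fold series, 15.6–2000 nM, at 30 or 90 µL/min. Association 30 s, dissociation 180 s. Regeneration with 200 µM sulphanilamide. ka from non-linear fit to a one-step binding model with mass transport.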
# T3 sequence (Q8N1Q1 whole entry): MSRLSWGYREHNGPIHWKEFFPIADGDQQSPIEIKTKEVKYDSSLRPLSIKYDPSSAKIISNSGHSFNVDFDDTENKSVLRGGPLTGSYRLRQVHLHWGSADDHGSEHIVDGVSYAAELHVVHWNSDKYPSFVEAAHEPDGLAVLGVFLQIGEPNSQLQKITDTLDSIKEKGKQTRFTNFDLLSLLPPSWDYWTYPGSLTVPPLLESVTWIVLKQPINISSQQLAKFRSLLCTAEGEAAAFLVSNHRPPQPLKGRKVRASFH
# T2 sequence (P43166 whole entry): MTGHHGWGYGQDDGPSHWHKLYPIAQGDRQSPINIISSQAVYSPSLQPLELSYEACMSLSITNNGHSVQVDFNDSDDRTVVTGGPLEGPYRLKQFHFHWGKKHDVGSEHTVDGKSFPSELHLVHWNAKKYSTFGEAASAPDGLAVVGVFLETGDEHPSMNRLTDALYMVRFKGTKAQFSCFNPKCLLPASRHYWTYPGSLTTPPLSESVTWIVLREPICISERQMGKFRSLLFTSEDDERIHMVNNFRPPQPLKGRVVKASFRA
# T4 sequence (O43570 whole entry, the tested form may be a part): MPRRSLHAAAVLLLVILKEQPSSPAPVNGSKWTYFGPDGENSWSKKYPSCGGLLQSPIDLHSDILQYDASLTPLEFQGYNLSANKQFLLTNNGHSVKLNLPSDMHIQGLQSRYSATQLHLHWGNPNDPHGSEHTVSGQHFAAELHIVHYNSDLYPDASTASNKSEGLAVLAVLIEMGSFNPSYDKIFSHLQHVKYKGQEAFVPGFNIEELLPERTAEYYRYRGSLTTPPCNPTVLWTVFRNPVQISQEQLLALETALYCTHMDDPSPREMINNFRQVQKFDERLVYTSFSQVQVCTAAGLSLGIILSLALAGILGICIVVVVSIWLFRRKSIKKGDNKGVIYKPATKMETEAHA
# T5 sequence (P00915 whole entry): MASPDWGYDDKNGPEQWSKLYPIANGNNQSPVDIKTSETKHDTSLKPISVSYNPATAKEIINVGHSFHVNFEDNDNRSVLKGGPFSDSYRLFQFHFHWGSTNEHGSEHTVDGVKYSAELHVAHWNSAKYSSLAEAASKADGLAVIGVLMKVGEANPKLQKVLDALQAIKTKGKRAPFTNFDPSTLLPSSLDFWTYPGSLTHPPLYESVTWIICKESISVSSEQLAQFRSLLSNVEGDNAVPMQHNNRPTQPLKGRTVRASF
SMILES,kon [1],koff [2],koff [3],kon [4],koff [5],kon [6],koff [7],kon [8],koff [9],kon [10]
"CCCS(=O)(=O)c1c(F)c(F)c(S(N)(=O)=O)c(F)c1NC1CCCCCCC1 [carbonic anhydrase (CA) inhibitors, benzenesulphonamide ligand, 13]",86000 M⁻¹ s⁻¹,0.002 s⁻¹,0.0079 s⁻¹,49000 M⁻¹ s⁻¹,0.0087 s⁻¹,510000 M⁻¹ s⁻¹,,,,
"CNc1c(F)c(S(N)(=O)=O)c(F)c(F)c1S(=O)(=O)CCc1ccccc1 [carbonic anhydrase (CA) inhibitors, benzenesulphonamide ligand, 14]",1.3e+06 M⁻¹ s⁻¹,0.013 s⁻¹,,290000 M⁻¹ s⁻¹,0.0082 s⁻¹,,0.14 s⁻¹,1.5e+06 M⁻¹ s⁻¹,0.01 s⁻¹,390000 M⁻¹ s⁻¹
"CCCSc1c(F)c(F)c(S(N)(=O)=O)c(NC2CCCCCCC2)c1F [carbonic anhydrase (CA) inhibitors, benzenesulphonamide ligand, 12]",,0.01 s⁻¹,,20000 M⁻¹ s⁻¹,,,0.05 s⁻¹,130000 M⁻¹ s⁻¹,,

# Other lines, results leading:
kon [1],koff [2],koff [3],kon [4],koff [5],kon [6],koff [7],kon [8],koff [9],kon [10],SMILES
390000 M⁻¹ s⁻¹,0.14 s⁻¹,0.022 s⁻¹,30000 M⁻¹ s⁻¹,0.026 s⁻¹,100000 M⁻¹ s⁻¹,,,0.0066 s⁻¹,110000 M⁻¹ s⁻¹,"COc1ccc(CNc2c(F)c(F)c(F)c(F)c2S(N)(=O)=O)cc1 [carbonic anhydrase (CA) inhibitors, benzenesulphonamide ligand, 15]"
1.4e+06 M⁻¹ s⁻¹,0.071 s⁻¹,0.011 s⁻¹,2.6e+06 M⁻¹ s⁻¹,0.0093 s⁻¹,920000 M⁻¹ s⁻¹,0.041 s⁻¹,880000 M⁻¹ s⁻¹,,,"NS(=O)(=O)c1c(F)c(F)c(N2CCCCC2)c(F)c1F [carbonic anhydrase (CA) inhibitors, benzenesulphonamide ligand, 16]"
,,,,,,0.011 s⁻¹,180000 M⁻¹ s⁻¹,,,"CC(C)(C)Nc1c(F)c(S(N)(=O)=O)c(F)c(F)c1S(=O)(=O)CCc1ccccc1 [carbonic anhydrase (CA) inhibitors, benzenesulphonamide ligand, 15]"
